Fewer inactive variants are shown than the library holds.
B1: tRNA (parent)
chain: GUUCCGUUGGCGUAAUGGUAACGCGUCUCCCUCCUAAGGAGAAGACUGCGGGUUCGAGUCCCGUACGGAACG

Variants of: B1
Test: yeast fitness relative to wild type (ratio to wild type); higher = fitter; tRNA-Arg(CCU), competitive growth, 37 C, YPD
Outline: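 For this measurement, the tRNA-Arg(CCU) gene was varied by chemical synthesis at a 3% per-site mutation rate across 69 sites, and each variant was placed at the native genomic locus in Saccharomyces cerevisiae. The pooled strains went through a 24-hour competition in YPD at 37°C in six parallel replicates, with amplicons from start and end populations read by 100-nucleotide paired-end sequencing. Darwinian fitness relative to wild type followed from the change in each genotype's frequency. Genotypes needed ≥ 100 starting reads, and estimates < 0.5 were set to 0.5.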

Variant	yeast fitness
GUUCCCUUGGCGUAAUAGUAACGCGUCUCCCUCCUUAGGAGAAGACUGCGGGUUCGAGUCCCGUACGGAACG [G6C G17A A36U]	≤ 0.5
GUUCCCUUGGCGUAAUGGUAACGCAUCUCCCUCCUAAGGAGAUGACUGCGGGUUCGAGUCCCGUACCGAACG [G6C G25A A43U G67C]	≤ 0.5
GUUCCCUUGACGUAAUGGUAACGCGUAUCCCUCCUAAGGAGAAGACUGCGGGUUCGAGUCUCGUUCGGAACG [G6C G10A C27A C61U A65U]	≤ 0.5
GUUCCCUUGGCGUAAUGGUAACCAGUCUCCCUCCUAAGGAGAAGACUGCGGGUUCGAGUCCCGUAUGGAACG [G6C G23C C24A C66U]	≤ 0.5
GUUCCCUUGGCCUAUUGGUACCGCGUCUCCCUCCUAAGGAGAAGACUGUGCGCUCGAGUCCCGUACGGAACG [G6C G12C A15U A21C C49U G51C U53C]	≤ 0.5
GUUCCCUUGGCGUAAUGGUAACACGUCUCCCUCCUAAGGAGAAGACUGUGGGUUCGAGUCCCGUACGGAACG [G6C G23A C49U]	≤ 0.5
GUUCCCUUGGCAUAAUGGUAACGCGUCUCCCUCCUAAGGAGAAGACUGCGGGUUCGACUCCCGUACGGAACG [G6C G12A G58C]	0.964
GUUCCCUUGGCGUAAUGGUAACGCCUCUCCCUCCUAUGCAGAAGACUGCGGGUUCGAGUCCGGUACGGAACG [G6C G25C A37U G39C C62G]	≤ 0.5
GUUCCCUUGGCGUAAUGGUAACGCGUCUCCCUCCUAAGGAGAAGACUGCGGGUUCGAGUCCUGUACGGAACG [G6C C62U]	0.879
GUUCCCUUGGCGUAAUGGUAACGCGUCUCCCUCCUAAGGAGAAGACUGCGGGUUCGAGUCCGGUACGGAACG [G6C C62G]	0.688
GUUCCCUUGGCGUAAUGGUAACCCGUCUCCCUCCUAAGGAGAAGACUGCGGGUUCGAGUCCCGUACGGAACG [G6C G23C]	0.643
GUUCCCUUGACGUAAUGGUAACGCGUCUCCCUCCUUAGGAGAAGACUGCGCGUUCGAGUCCCGUACGGCACG [G6C G10A A36U G51C A69C]	0.624
GUUCCCUUGGCAUAAUGGUAACGCGUCUCCCUCCUAAGGAGAAGACUGUGGGUUCGACUCCCGUACGGAACG [G6C G12A C49U G58C]	0.776
GUUCCCUUGGCGUAAUGGUAACGCGUCUCCCUCCUAAGGAGAAGACUGCGGGUUUGAGGCCCGUACGGAUCG [G6C C55U U59G A70U]	≤ 0.5
GUUCCCUUGGCGUAAUGGUAACGCAUGUCCCUCCUAAGGAGAAGACUGCGGGUUCGAGUCCCGUACGGAACG [G6C G25A C27G]	0.591
GUUCCCUUGGCCUAAUGGUAACGCGUCUACCUCCUAAGGAGAAGACUGCGGGUUCGAGUCCCGUACGGAACG [G6C G12C C29A]	≤ 0.5
GUUCCCUUGGCGUAAUAGUAACGCGUCUCCCUCCUUAGGAGAAGAAUGUGGGUUCGAGUCCCGUAAGGAACG [G6C G17A A36U C46A C49U C66A]	≤ 0.5
GUUCCCUUGCCGUAAUGGUAACGCGUCUCUCUCCAAAGGAGAAGACUGCGGGUUCGAGUCCCGUACGGAACG [G6C G10C C30U U35A]	≤ 0.5
GUUCCCUUGGCGUAAUGGUAACACGUUUCCCUCCUAAGGAGAAGGCUGCGGGUUCGAGUCCCGAACGGAACG [G6C G23A C27U A45G U64A]	≤ 0.5

Variant	yeast fitness
GUUCCCUUGCUGUAAUGGUAACGCGUCUCCCUCCUAAGGAGAAGACUGCGGGUUUGAGUCGGGUACGGAACG [G6C G10C C11U C55U C61G C62G]	≤ 0.5
GUUCCCUUAGCGUAAUGGUAUCGCGUCGCCCUCUUAAGGAGAAGCCUGCGGGUUCGAGUCCCGUACGGAACG [G6C G9A A21U U28G C34U A45C]	≤ 0.5
GUUCCCUUGGCGUAAUGGUAACGCGUCUCCCUCCUAAGGAGAAGACUGCGGGUUCGAGUUCAGUACGGAACG [G6C C60U C62A]	≤ 0.5
GUUCCCUUGACGUAAUGGUAACGCGUCUCCCUCCUAAGGAGAAGACUGCGGGUUCGAGUCCCGUACGGAACG [G6C G10A]	0.666
GUUCCCUUGGCGUAAUGAUAACGCGUCUCCCUCCUAAGGAGAAGACUGCGGGUUCGAAUCCCGUACGGAACG [G6C G18A G58A]	≤ 0.5
GUUCCCUUGGCAUAAUGGUAACGCGUCUCCCUUCUAAGGAGAAGACUGCGGGUUCGAGUCCCGUGCGGAGCG [G6C G12A C33U A65G A70G]	≤ 0.5
GUUCCCUUGCCGUAAUGGUAAGGCGUCUCUCUCUUUAGGAGAAGACUGCGGGUUCGAGUCCCGUACGGAACG [G6C G10C C22G C30U C34U A36U]	0.517
GUUCCCUUGGCGUAAUGGUAACGCGUCUCCCUCCUAAGGAGAAGACUGCGGGUUCGAGUACCGUACGGAACG [G6C C60A]	0.583
GUUCCCUUGGCGUAAUGCUAGCGCGUCUCCCUCCUAAGGUGAAGACUGUGGGUUCGAGUCCCGUACGGAACG [G6C G18C A21G A40U C49U]	≤ 0.5
GUUCCCUUGGCGUAAUAGUAACGCGUCUCUCUCCUAAGGAGCAGACUGCGGGUUCGAGUCCCGUGGGAAACG [G6C G17A C30U A42C A65G C66G G68A]	≤ 0.5
GUUCCCUUGGCGUAAUGGUAACGCAUCUCCCUCCUAAGGAGAAGACUGCGGGUUCGAGUCCCGUACGGACCG [G6C G25A A70C]	0.631
GUUCCCUUCGCGUAAUGGUAACGCGUCUCCCACCUAACGAGAAGACAGCGGGUUCGAGUCCCGUACGGAACG [G6C G9C U32A G38C U47A]	≤ 0.5
GUUCCCUUGGCGUAAUGGUAACCCGUCUCCGUCCUAAGGAGAAGACUGCGGGUUCGAGUCCCGUACGGAACG [G6C G23C C31G]	≤ 0.5
GUUCCCUUGACGUAAUGGUAACGCGUCUCCCUCCUUAGGAGAAGACUGCGGGUUCGAGUCCCAUACGGAACG [G6C G10A A36U G63A]	≤ 0.5
GUUCCCUUGGCGUAAUGGUAACCAGUCUCCCUCCUAAGGAGAAGACUGCGGGUUCGAGUCUCGUACGGAACG [G6C G23C C24A C61U]	≤ 0.5
GUUCCCUUGGCGUAAUGGUAACGCAUCUCCCUCCUAAGGAGAAGACUGCGGGUUCGAGUCCCGUGCGGAACG [G6C G25A A65G]	0.595
GUUCCCUUGGCGUAAUGCUAGCGCGUCUCCCUCCUAAGGUGAAGACAGUGGGUUCGAGUCUCGUACGGAGCG [G6C G18C A21G A40U U47A C49U C61U A70G]	≤ 0.5
GUUCCCUUGGCAUAAUGGUAACGCGUCUCCCUCCUAAGGAGAAGACUGCGGGUCCGAGUCCCGUACGGAACG [G6C G12A U54C]	0.594
GUUCCCUUGGCGUAAUGGUAACGCGUCUCCCUCCUAACGAGACGACUGCGCGUUCCAGUCCCGUACGGAACG [G6C G38C A43C G51C G56C]	0.526

Source: the RNAGym collection of RNA variant scans (doi:10.1126/science.aae0568)
